# PglD inh: inhibitors of Campylobacter jejuni PglD acetyltransferase | purified PglD enzyme, DTNB colorimetric CoA detection | inhibition, % at 12.5 µM | 360,000 tested, 0.098% active; in the data active = inhibition above about 16%, passing the limit was not always enough
# ERp5 block: inhibitors of human ERp5; Q15084; ERp5 insulin aggregation, absorbance 650 nm, 90 min; inhibition, % at 9.99 µM; 350,000 tested, 0.05% active;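 active = mean replicate inhibition above about 25%, with every replicate also reaching it, limit read from the data, passing the limit was not always enough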
# Cneo AK release: causes C. neoformans cell lysis; AID 651654; 360,000 tested, 0.2% active; adenylate kinase release luminescence, 4 h; normalised: neutral wells 0, clomiphene wells 100; lysis activity, % at 15 µM;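 active = mean lysis activity across replicates of at least 80%, whatever share of replicates individually reach that level; inactive = mean lysis activity below 80%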
#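 Material: C. neoformans cells; Schedule: 4 h static compound exposure, 37 °C, read 1 h post-reagent; Measured by: adenylate kinase release luminescence; Read-out: signal increase indicating cell lysis; Controls: Clomiphene as positive lysis control.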
# PDI inh: inhibitors of human protein disulfide isomerase. inhibition, % at 10 µM. P07237. PDI insulin aggregation turbidity, A650, 90 min. 350,000 tested, 0.052% active;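 active = mean inhibition across replicates of 30% or more, whatever share of single replicates reach that level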
# Target sequence (P07237 whole entry, looked up): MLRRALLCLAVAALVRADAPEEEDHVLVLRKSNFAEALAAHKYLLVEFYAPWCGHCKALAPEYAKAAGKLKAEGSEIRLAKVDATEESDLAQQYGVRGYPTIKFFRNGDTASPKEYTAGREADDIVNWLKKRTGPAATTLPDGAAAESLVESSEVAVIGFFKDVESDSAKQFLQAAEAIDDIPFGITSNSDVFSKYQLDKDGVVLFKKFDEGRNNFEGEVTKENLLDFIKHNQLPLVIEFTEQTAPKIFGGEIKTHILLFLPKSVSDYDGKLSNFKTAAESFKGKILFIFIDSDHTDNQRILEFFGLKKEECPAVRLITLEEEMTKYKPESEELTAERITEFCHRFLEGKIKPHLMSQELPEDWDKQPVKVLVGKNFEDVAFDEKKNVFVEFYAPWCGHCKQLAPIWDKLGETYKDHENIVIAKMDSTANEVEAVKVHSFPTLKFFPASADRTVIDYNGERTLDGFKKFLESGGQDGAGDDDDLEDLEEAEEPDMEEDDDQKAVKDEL
# PvdQ acylase: blocks Pseudomonas aeruginosa PvdQ acylase activity. 340,000 tested, 0.063% active. AID 488965. inhibition, % at 10 µM. purified PvdQ acylase, fluorescence plate reader; in the data active = inhibition above about 30%, passing the limit was not always enough;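 also: 0% = vehicle neutral wells and 100% = reference inhibitor wells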
# miR-122 sensor: blocks miR-122 activity in Huh7 sensor cells. Huh7 miR-122 Renilla luciferase sensor, 48 h; neutral wells = 0, positive control = 100. activation (reporter increase), % at 12.5 µM. 340,000 tested, 0.3% active;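 active = mean replicate activation score at least 90 and every replicate individually at or above 90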;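 also: higher luciferase means less miR-122 activity so hits act as miR-122 inhibitors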
# * hit, by the source's call; u = inconclusive; x = no result shown; ! = not confirmed by another sample; [ ] = dose if it differs, or a comment. Hits are enriched below; roughly 0.58% of the tested compounds scored in any of these assays.
SMILES,PglD inh,ERp5 block,Cneo AK release,PDI inh,PvdQ acylase,miR-122 sensor
Cc1noc(C)c1NC(=O)N(C)C[C@H]1Oc2ccc(NC(=O)C3CC3)cc2CC(=O)N([C@@H](C)CO)C[C@H]1C,-0.9,-5.2,117.4*,x,x,44.4[16.7 µM]
C[C@H](CO)N1C[C@H](C)[C@H](CN(C)Cc2ccc(C(=O)Nc3ccccc3N)cc2)Oc2ccc(N(C)C)cc2CC1=O,3.1,-3.8,37.4,x,x,355.3*[16.7 µM]
Cn1cc(CC(=O)Nc2cccc(C#N)c2)c2ccccc21,19.8,x,0.1,2.7,-30.4,138.3*
O=C(COC(=O)CCC1CCCC1)Nc1nc2c(F)c(F)c(F)cc2s1,-3.8,2.3,90.6*,-16.9,-2.7,6.0
C[C@@H]1CN([C@@H](C)CO)C(=O)c2cccc(NC(=O)C3CCCCC3)c2O[C@@H]1CN(C)C,-1.7,-2.4,-2.0,x,x,-0.1[16.7 µM]
COCC#Cc1ccc2c(c1)O[C@H](CN(C)Cc1ccc3c(c1)OCO3)[C@@H](C)CN([C@@H](C)CO)S2(=O)=O,-0.5,0.8,2.3,x,x,108.7*[16.7 µM]
C[C@@H]1CN([C@H](C)CO)C(=O)Cc2cc(NC(=O)Nc3cccc4ccccc34)ccc2O[C@@H]1CN(C)C(=O)NC1CCCCC1,2.3,-0.1,10.5,x,x,120.5*[16.7 µM]
C[C@H]1CN([C@@H](C)CO)C(=O)c2cccc(NC(=O)C3CCOCC3)c2O[C@@H]1CN(C)Cc1ccc(C(F)(F)F)cc1,0.2,-6.6,1.2,x,x,105.3*[16.7 µM]
O=C(O)CCc1nc(-c2ccc(Cl)cc2)no1,x,x,x,-3.8,35.5*,0.4
C[C@H](CO)N1C[C@H](C)[C@@H](CN(C)S(=O)(=O)c2ccc(Oc3ccccc3)cc2)OCc2cnnn2CCCC1=O,0.9,89.2*!,0.3,18.7,x,-2.2
CN(C)c1ccc2c(c1)[C@@H]1C[C@@H](CC(=O)NCc3ccc(Oc4ccccc4)cc3)O[C@@H](CO)[C@@H]1O2,-2.0,2.8,22.7,x,x,95.6*[16.7 µM]
COc1ccc(NC(=O)N(C)C[C@@H]2Oc3ccc(NS(=O)(=O)c4cn(C)cn4)cc3CC(=O)N([C@H](C)CO)C[C@@H]2C)cc1,1.2,-1.2,-0.5,x,x,5.5[16.7 µM]
O=C(C[C@H]1CC[C@@H]2[C@H](COC[C@@H](O)CN2S(=O)(=O)c2ccccc2F)O1)NCc1ccccc1Cl,1.9,7.6,-5.5,x,x,-1.7[16.7 µM]
Cc1ccc(S(=O)c2ccc(C)cc2)cc1,-4.4,x,0.8,7.7,78.9*,2.4
C[C@@H]1CN([C@@H](C)CO)C(=O)CCCn2cc(nn2)CO[C@@H]1CN(C)C(=O)CCCN(C)C,-0.4,-1.9,96.6*,x,x,0.4[16.7 µM]
CCOC(=O)CNS(=O)(=O)c1cc(-c2nnc(Nc3ccc4c(c3)OCO4)c3ccccc23)ccc1C,x,x,x,-0.3,-2.2,106.4*
CC(C)NC(=O)Nc1ccc2c(c1)C(=O)N([C@@H](C)CO)C[C@@H](C)[C@@H](CN(C)Cc1ccc3c(c1)OCO3)OCCCC[C@@H](C)O2,-0.6,0.4,1.4,x,x,3.7[16.7 µM]
CNC(=O)C[C@H]1CC[C@H]2[C@H](COc3ccc(NC(=O)Nc4ccc(C)cc4)cc3C(=O)N2C)O1,-1.2,-4.0,9.2,x,x,-7.0[16.7 µM]
Cc1ccc(S(=O)(=O)N(C)C[C@H]2Oc3ccc(NC(=O)C4CCCCC4)cc3CC(=O)N([C@@H](C)CO)C[C@H]2C)cc1,7.0,-1.2,-8.5,x,x,-7.7[16.7 µM]
Cc1noc(C)c1NC(=O)N(C)C[C@@H]1Oc2ccc(NS(=O)(=O)c3cn(C)cn3)cc2CC(=O)N([C@H](C)CO)C[C@H]1C,2.7,2.4,103.3*,x,x,37.0[16.7 µM]
CCS(=O)(=O)N[C@@H]1CC[C@H](CC(=O)NC2Cc3ccccc3C2)O[C@H]1CO,0.9,-4.6,-15.6,x,x,11.8[16.7 µM]
C[C@H](CO)N1C[C@H](C)[C@@H](CN(C)C(=O)c2ccccc2)OCCCC[C@H](C)Oc2ccc(N(C)C)cc2C1=O,x,x,x,x,x,-2.5[16.7 µM]
Cc1noc(C)c1S(=O)(=O)Nc1ccc2c(c1)C(=O)N([C@@H](C)CO)C[C@H](C)[C@H](CN(C)S(=O)(=O)c1ccc(F)cc1)OCCCC[C@H](C)O2,-3.0,7.4,47.0,x,x,1.2[16.7 µM]
COCC(=O)Nc1ccc2c(c1)C(=O)N(C)[C@H]1CC[C@H](CC(=O)NCCc3ccccc3)O[C@H]1CO2,1.2,-2.2,60.5,x,x,8.2[16.7 µM]
CCOc1ccc(S(=O)(=O)/N=C(/Nc2ccc(C)c(S(=O)(=O)N3CCOCC3)c2)c2ccccc2)cc1,-2.2,-0.8,-0.7,-8.0,-7.6,106.6*
SMILES,PglD inh,ERp5 block,Cneo AK release,PDI inh,PvdQ acylase,miR-122 sensor
CCCC#Cc1cnc2c(c1)C(=O)N([C@@H](C)CO)C[C@H](C)[C@H](CN(C)C(=O)Nc1cccc(F)c1)O2,-0.7,-12.9,88.4*,x,x,87.7[16.7 µM]
COc1ccc(NS(=O)(=O)c2cccc(Cl)c2)cc1S(=O)(=O)N1CCCCC1,-1.2,-10.0,0.3,-0.1,-4.4,438.0*
C[C@@H]1CN([C@@H](C)CO)C(=O)Cc2cc(NC(=O)Nc3ccc(C(F)(F)F)cc3)ccc2O[C@@H]1CN(C)C(=O)Nc1cccc2ccccc12,4.3,-4.7,-3.4,x,x,264.9*[16.7 µM]
COc1cc(/C=C/C(=O)/C=C(O)/C=C/c2ccc(O)c(OC)c2)ccc1O,-3.3,10.0,-0.1,45.8*,3.7,x
CCNS(=O)(=O)c1ccc(NS(=O)(=O)c2cc(C)ccc2C)cc1,-5.2,x,1.1,-0.8,-3.6,113.5*
Cc1nc2cc(NS(=O)(=O)c3cccc4cccnc34)ccc2s1,-1.8,-1.9,-2.3,-16.3,-12.8,x
O=C(NCC1CC1)[C@@H]1[C@@H](CO)[C@@H]2Cn3c(ccc(-c4cccc(F)c4)c3=O)[C@@H]2N1CC1CCCC1,1.4,x,x,x,x,-7.4[16.7 µM]
C[C@@H]1CN([C@H](C)CO)C(=O)Cc2cc(NC(=O)Nc3ccc(C(F)(F)F)cc3)ccc2O[C@@H]1CN(C)C(=O)Nc1cccc2ccccc12,6.9,-9.3,-0.9,x,x,112.2*[16.7 µM]
O=C(C[C@H]1C[C@@H]2c3cc(NC(=O)CC4CC4)ccc3O[C@@H]2[C@H](CO)O1)NCc1ccc(-c2ccccc2)cc1,-5.1,-5.9,44.1,x,x,-2.3[16.7 µM]
C[C@@H]1CN([C@H](C)CO)C(=O)c2cc(-c3ccncc3)cnc2O[C@H]1CN(C)C(=O)c1ccncc1,-1.9,0.8,-2.7,x,x,2.9[16.7 µM]
COc1ccc(S(=O)(=O)N[C@@H]2C=C[C@H](CC(=O)N3CCC(Cc4ccccc4)CC3)O[C@H]2CO)cc1,1.6,-3.6,3.1,x,x,x
Cc1csc2c(=O)sc(NC(=O)c3ccco3)nc12,-0.2,u,-1.5,7.0,6.2,117.3*
C[C@@H]1CN([C@@H](C)CO)C(=O)c2cc(NC(=O)C3CC3)ccc2O[C@H]1CN(C)CC1CCCCC1,-2.5,-3.3,100.0*,x,x,26.8[16.7 µM]
COc1ccc(-c2cnc3c(c2)C(=O)N([C@@H](C)CO)C[C@@H](C)[C@@H](CN(C)C(=O)CN(C)C)O3)cc1,0.4,4.2,6.4,x,x,1.0[16.7 µM]
C[C@H](CO)N1C[C@H](C)[C@H](CN(C)C(=O)Nc2cccc3ccccc23)Oc2ccc(NC(=O)Cc3ccccc3)cc2CC1=O,2.7,-2.1,101.9*,x,x,33.4[16.7 µM]
O=C(C[C@H]1C[C@@H]2c3cc(NC(=O)CC4CC4)ccc3O[C@@H]2[C@@H](CO)O1)NCc1cccc(F)c1,4.3,-28.9,90.5*,x,x,1.4[16.7 µM]
CCOc1ccccc1-c1nc(-c2ccc(C)nc2OC)no1,-0.7,x,0.9,-0.4,-6.1,130.1*
Cc1cccc(C)c1NC(=S)NC(=O)CCc1ccccc1,5.9,-4.9,12.2,3.8,-11.7,-2.7
Cc1ccc(S(=O)(=O)NCc2ccco2)c(C)c1C,0.9,x,3.4,14.1,-3.5,107.3*
CCCC(=O)Nc1nc2ccc(S(=O)(=O)N3CCCCC3)cc2s1,4.1,0.4,-3.6,0.4,-10.9,117.8*
CN1C(=O)c2cc(NC(=O)Cc3cccs3)ccc2OC[C@H]2O[C@H](CC(=O)O)CC[C@H]21,1.6,-2.4,56.6,x,x,3.4[16.7 µM]
